The record followed here is article PMC8463269 (Acta Pharmaceutica Sinica. B, 2021).

Read-outs that look alike come from different tables or passages of the source. Where a SMILES comes first, the peptide text is derived from it. Bridges are numbered along the chain shown (N, C = ends). [ ]: non-standard residue; d: D form. S5 = C=CCCC[C@](C)(N)C(=O)O

Data set [1] in a line: Plasma stability in rat plasma. The class given is in vitro ADME, Sprague–Dawley rats. To be noted: 1300 μg/mL, 0 min, HPLC. The essentials: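 Heparinised blood was drawn from the femoral artery of Sprague–Dawley rats and centrifuged at 4 °C, 4000 r/min for 10 min to give plasma. Plasma spiked with test peptide was incubated at 37 °C. Aliquots were precipitated in 3 volumes of methanol–acetonitrile (50:50), vortexed and centrifuged, and the supernatant was analysed by C18 RP-HPLC with a 0.1% TFA water/acetonitrile gradient.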

The nature of data set [2]: Circular dichroism spectroscopy, α-helicity. The class given is physicochemical. The settings on record: CD, 0.3 mg/mL in 1×PBS pH 7.4, 25 °C, 190–260 nm, average of three readings. The method in brief: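 Spectra were taken in a 1.0 mm path quartz cell with 1 nm bandwidth, 50 nm/min scan speed and 1 s response time. Peptide was also run in PBS with 50% trifluoroethanol. Spectra were converted to mean residue ellipticity (deg·cm²/dmol) versus wavelength.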

Data set [3] concerns H358 cells. Put plainly: Cell viability, CCK8 assay. The settings on record: read-out: IC50, H358 cell viability, n = 3. The class given is cell-based. The essentials:
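H358 cells in RPMI-1640 with 10% FBS were plated overnight, then incubated with diluted series of test peptide for 24 h, or 36, 48 and 72 h. CCK8 reagent was added for 1 h at 37 °C and absorbance read at 450 nm. Mean ± SD of three independent experiments.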
(Tetrazolium dyes change colour on reduction, which living cells bring about.)

The next data set addresses KRAS^G12C protein (Homo sapiens, UniProt P01116, G12C). Put plainly: Bio-Layer Interferometry. The format is binding. The essentials: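 The biotinylated protein was captured on SSA sensors in an Octet RED 96. Test peptides were run at various concentrations, and KD was calculated from the binding kinetics.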
For orientation: BLI is a label-free optical method that tracks binding on a fibre tip over time.

Data set [4] deals with cyclin-dependent kinase 1 (CDK1). Put plainly: Western blot, CDK1 expression in H358 cells. The class given is cell-based. To be noted: H358 cells, 0, 5, 10, 20 μmol/L, 24 h. The method in brief:
(§1)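 H358 cells treated with test peptide for 24 h were lysed on ice for 1 h in buffer with phosphatase inhibitor cocktail and PMSF. Proteins were separated by SDS-PAGE and transferred to PVDF. Membranes were incubated with primary antibody at 4 °C overnight, then HRP goat anti-rabbit IgG for 100 min, and imaged by chemiluminescence. GAPDH was probed alongside.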

Data set [5] relates to H358 cells. The data set can be described thus: Annexin V-FITC apoptosis assay by flow cytometry. The class given is cell-based. To be noted: 24 h, control 36.42%. Background: Flow cytometry measures light scatter and fluorescence of single cells or particles in a stream.
For the next data set, the system named is cyclin B1. The data set can be described thus: Western blot, cyclin B1 expression in H358 cells. The format is cell-based. To be noted: H358 cells, 0, 5, 10, 20 μmol/L, 24 h. The method in brief: as §1
The test system of another data set is BAX. Put plainly: Western blot, BAX expression in H358 cells. The class given is cell-based. To be noted: H358 cells, 0, 5, 10, 20 μmol/L, 24 h. The method in brief:
as §1

The test system of a further data set is caspase 3. The data set can be described thus: Western blot, caspase 3 expression in H358 cells. The class given is cell-based. The settings on record: H358 cells, 0, 5, 10, 20 μmol/L, 24 h. The essentials: as §1
A further data set can be described thus: circular dichroism. To be noted: PBS; pH 7.4; 25 °C; 0.3 mg/mL.
The test system of data set [6] is H358 cells. The data set can be described thus: Cell cycle analysis by flow cytometry. The format is cell-based. To be noted: 24-h treatment, highest concentration of the series, control 16.76%.
A further data set relates to BCL-2. The data set can be described thus: Western blot, BCL-2 expression in H358 cells. The format is cell-based. The settings on record: H358 cells, 0, 5, 10, 20 μmol/L, 24 h. The essentials:
as §1

A further data set relates to trypsin. Put plainly: Enzymatic degradation by trypsin. The format is in vitro ADME. To be noted: 150 μg/mL peptide, 3 μg/mL trypsin, NH4HCO3 buffer, 37 °C, HPLC, n = 3. The method in brief: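 Test peptide was digested with trypsin or chymotrypsin (peptide:enzyme weight ratio 50:1) in NH4HCO3 buffer at 37 °C. Samples were taken at 0, 30 min and 1, 2, 6, 12 and 24 h and quenched with 1% (v/v) formic acid. Analysis was by C18 RP-HPLC with a 0.1% TFA water/acetonitrile gradient (20→90% B over 30 min, 1 mL/min).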

The target of data set [7] is hexahistidine-tagged recombinant human KRAS^G12C (human) (UniProt P01116). Put plainly: BLI.

For the molecule `CC[C@H](C)[C@H](NC(=O)CNC(=O)[C@H](Cc1ccccc1)NC(=O)[C@H](Cc1ccccc1)NC(=O)[C@H](CCCNC(=N)N)NC(=O)[C@H](CCCNC(=N)N)NC(C)=O)C(=O)N[C@@]1(C)CCCC=CCCC[C@@](C)(C(=O)N[C@@H](CC(C)C)C(=O)N[C@@H](CCCCN)C(=O)N[C@H](C(=O)N[C@@H](CCC(=O)O)C(=O)N[C@@H](CCC(=O)O)C(=O)NCC(=O)N[C@@H](CC(N)=O)C(N)=O)[C@@H](C)O)NC(=O)[C@H](CC(N)=O)NC(=O)[C@H]([C@@H](C)O)NC(=O)[C@H](CC(C)C)NC1=O` [Peptide 1, reference compound], in data set [1], the “plasma stability, characteristic peak in the chromatogram” value was “No characteristic peaks were observed”. In addition, the “α-helicity in PBS” value in data set [2] is on record as 16.20%. Moreover, the IC50 (as a rule, the concentration needed to halve the response being measured) in the data set on H358 cells [3] (CCK8, 24-h incubation) came out at 21.2 µM. Besides, on KRAS^G12C protein, the Kd came to 58.3 µM and the association rate constant (kon) (as a rule, the second-order rate constant of association) was 14800 M⁻¹ s⁻¹.

For `CC[C@H](C)[C@H](NC(=O)CNC(=O)[C@H](Cc1ccccc1)NC(=O)[C@H](Cc1ccccc1)NC(C)=O)C(=O)N[C@@]1(C)CCCC=CCCC[C@@](C)(C(=O)N[C@@H](CC(C)C)C(=O)N[C@@H](CCCCN)C(=O)N[C@H](C(=O)N[C@@H](CCC(=O)O)C(N)=O)[C@@H](C)O)NC(=O)[C@H](CC(N)=O)NC(=O)[C@H]([C@@H](C)O)NC(=O)[C@H](CC(C)C)NC1=O` [Peptide 2] (Ac-FFGI[S5]LTN[S5]LKTE-NH2; staple 5-9), on KRAS^G12C protein, the Kd was determined as 21.7 µM and the kon worked out at 43600 M⁻¹ s⁻¹.

With `CC[C@H](C)[C@H](NC(=O)CNC(=O)[C@H](Cc1ccccc1)NC(C)=O)C(=O)N[C@@]1(C)CCCC=CCCC[C@@](C)(C(=O)N[C@@H](CC(C)C)C(=O)N[C@@H](CCCCN)C(=O)N[C@H](C(N)=O)[C@@H](C)O)NC(=O)[C@H](CC(N)=O)NC(=O)[C@H]([C@@H](C)O)NC(=O)[C@H](CC(C)C)NC1=O` [Peptide 3] (Ac-FGI[S5]LTN[S5]LKT-NH2; staple 4-8), the CDK1 expression entry in data set [4] is “significantly downregulated”. Besides, the “proportion of apoptotic cells (Q2 + Q3)” value in the data set on H358 cells [5] (2.5 μmol/L) was determined as 56.63%; in the data set on H358 cells [5] (10 μmol/L), 61.40%; with H358 cells [5] (20 μmol/L), 70.70%. The “cyclin B1 expression” value with cyclin B1 is on record as “significantly downregulated”. In addition, in the data set on BAX, the “pro-apoptotic BAX protein expression” value is reported as “insignificant effect”. Moreover, the “caspase 3 expression” value in the data set on caspase 3 was “increased”. For the same molecule, in data set [2], the “α-helicity in PBS” value turned out to be 18.93%. The IC50 with H358 cells [3] (CCK8, 24-h incubation) worked out at 15.7 µM; with H358 cells [3] (CCK8, 36-h incubation), 7.55 µM; with H358 cells [3] (CCK8, 48-h incubation), 5.75 µM; with H358 cells [3] (CCK8, 72-h incubation), 6.68 µM. The same molecule had a helicity in the data set “circular dichroism” of 18.9%. Further, the “percentage of cells in the G2/M” value in the data set on H358 cells [6] amounted to 49.79%. For the same molecule, the “anti-apoptotic BCL-2 protein expression” value in the data set on BCL-2 is listed as “obviously inhibited”. Further, the “percentage of trypsin hydrolysate (g) of the peptide” value in the data set on trypsin (12 h) was 78%; with trypsin (24 h) it was 34%. In addition, the kon at KRAS^G12C protein amounted to 4600 M⁻¹ s⁻¹.

For the molecule `CC[C@H](C)[C@H](NC(=O)CNC(C)=O)C(=O)N[C@@]1(C)CCCC=CCCC[C@@](C)(C(=O)N[C@@H](CC(C)C)C(=O)N[C@@H](CCCCN)C(N)=O)NC(=O)[C@H](CC(N)=O)NC(=O)[C@H]([C@@H](C)O)NC(=O)[C@H](CC(C)C)NC1=O` [Peptide 4] (Ac-GI[S5]LTN[S5]LK-NH2; staple 3-7), on KRAS^G12C protein, the Kd worked out at 25 µM and the association rate constant (kon) came out at 97.6 M⁻¹ s⁻¹.

With `CC[C@H](C)[C@H](NC(C)=O)C(=O)N[C@@]1(C)CCCC=CCCC[C@@](C)(C(=O)N[C@@H](CC(C)C)C(N)=O)NC(=O)[C@H](CC(N)=O)NC(=O)[C@H]([C@@H](C)O)NC(=O)[C@H](CC(C)C)NC1=O` [Peptide 5] (Ac-I[S5]LTN[S5]L-NH2; staple 2-6), on KRAS^G12C protein, the kon is 3.12 M⁻¹ s⁻¹. For the same molecule, the Kd at KRAS^G12C protein (BLI, dissociation rate constant) turned out to be 1.06 s⁻¹.

Regarding `CC(=O)N[C@@]1(C)CCCC=CCCC[C@@](C)(C(N)=O)NC(=O)[C@H](CC(N)=O)NC(=O)[C@H]([C@@H](C)O)NC(=O)[C@H](CC(C)C)NC1=O` [Peptide 6] (Ac-[S5]LTN[S5]-NH2; staple 1-5), on KRAS^G12C protein, the kon is 3.22 M⁻¹ s⁻¹.

In the case of `CC[C@H](C)[C@H](NC(C)=O)C(=O)N[C@@]1(C)CCCC=CCCC[C@@](C)(C(=O)N[C@@H](CC(C)C)C(=O)N[C@@H](CCCCN)C(=O)N[C@H](C(N)=O)[C@@H](C)O)NC(=O)[C@H](CC(N)=O)NC(=O)[C@H]([C@@H](C)O)NC(=O)[C@H](CC(C)C)NC1=O` [Peptide 7] (Ac-I[S5]LTN[S5]LKT-NH2; staple 2-6), the “α-helicity in PBS” value in data set [2] amounted to 17.90%. On KRAS^G12C protein, this molecule gave a Kd of 87.2 µM and a kon of 64.7 M⁻¹ s⁻¹.

For `CC(=O)N[C@@]1(C)CCCC=CCCC[C@@](C)(C(=O)N[C@@H](CC(C)C)C(=O)N[C@@H](CCCCN)C(=O)N[C@H](C(N)=O)[C@@H](C)O)NC(=O)[C@H](CC(N)=O)NC(=O)[C@H]([C@@H](C)O)NC(=O)[C@H](CC(C)C)NC1=O` [Peptide 8] (Ac-[S5]LTN[S5]LKT-NH2; staple 1-5), on KRAS^G12C protein, the Kd was 29.1 µM and the on-rate constant (kon) is 1750 M⁻¹ s⁻¹.

In the case of `CC[C@H](C)[C@H](NC(=O)CNC(=O)[C@H](Cc1ccccc1)NC(C)=O)C(=O)N[C@@]1(C)CCCC=CCCC[C@@](C)(C(=O)N[C@@H](CC(C)C)C(N)=O)NC(=O)[C@H](CC(N)=O)NC(=O)[C@H]([C@@H](C)O)NC(=O)[C@H](CC(C)C)NC1=O` [Peptide 9] (Ac-FGI[S5]LTN[S5]L-NH2; staple 4-8), at KRAS^G12C protein, the Kd was 64.9 µM and the association rate constant (kon) came to 1630 M⁻¹ s⁻¹.

As to `CC[C@H](C)[C@H](NC(=O)CNC(=O)[C@H](Cc1ccccc1)NC(C)=O)C(=O)N[C@@]1(C)CCCC=CCCC[C@@](C)(C(N)=O)NC(=O)[C@H](CC(N)=O)NC(=O)[C@H]([C@@H](C)O)NC(=O)[C@H](CC(C)C)NC1=O` [Peptide 10] (Ac-FGI[S5]LTN[S5]-NH2; staple 4-8), on KRAS^G12C protein, the Kd is 131 µM and the kon is 294 M⁻¹ s⁻¹.

SAH-SOS1A (peptide 1): the dissociation rate constant (koff) (usually the rate constant with which the complex falls apart) in data set [7] turned out to be 0.862 s⁻¹.
